Measurements taken from ChEMBL document CHEMBL1129584, “3,3-Dialkyl- and 3-alkyl-3-benzyl-substituted 2-pyrrolidinones: a new class of anticonvulsant agents” (J Med Chem, 1996).

Experiments:
[1] = Neurotoxicity in mice was assessed by rotarod test; type: toxicity; details: mouse, in vivo
[2] = target: GABA-A receptor; anion channel; test: Binding affinity for Gamma-aminobutyric acid A receptor from rat brain in the presence of radioligand [35S]- TBPS
Method in brief: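 [35S]TBPS displacement in rat brain membranes (picrotoxin site of GABA-A receptors). Compounds dissolved in DMSO, final DMSO ≤2.5%. IC50 from at least three experiments in triplicate, mean ± SEM.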

Mus musculus [3] = species: Mus musculus; test: Anticonvulsant activity in mice against maximal electroshock (MES) induced tonic hindlimb seizures; type: functional
Method in brief: (§1)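 At least four groups of six mice each. Where these could not be calculated, the […] and lowest all-protected doses are given instead.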

Mus musculus [4] = species: Mus musculus; test: Anticonvulsant activity in mice against pentylenetetrazole (PTZ) induced clonic seizures; type: functional; method in brief: as §1
[5] = Protective index, measure of ratio of TD50 and ED50; type: functional
Method in brief: (§2)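 Protective index calculated as TD50 (rotorod) divided by ED50 in the PTZ or MES mouse seizure test.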

[6] = target: T1, GABA-A receptor; anion channel (Rattus norvegicus) (UniProt O09028+P15431+P18506+P18508+P19969+P20236+P23574+P23576+P28471+P28473+P30191+P62813+P63079+P63138+Q91ZM7+Q9ES14); test: Induced percentage potentiation of 3 uM GABA-mediated current at rat brain Gamma-aminobutyric acid A receptor (8 cells); type: functional
[7] = Protective index, measure of ratio of TD50 and ED50 of PTZ; type: functional; method in brief: as §2
[8] = target: T1, GABA-A receptor; anion channel (Rattus norvegicus); test: Induced percentage potentiation of 3 uM GABA-mediated current at rat brain Gamma-aminobutyric acid A receptor (8 cells) at 1 mM in the presence of 3 mM alpha-IMGBL (picrotoxin antagonist); type: functional
[9] = Protective index, measure of ratio of TD50 and ED50 of MES; type: functional; method in brief: as §2
[10] = target: T1, GABA-A receptor; anion channel (Rattus norvegicus); test: Antagonism (300 uM) induced potentiation of 3 uM Gamma-aminobutyric acid A receptor mediated current by picrotoxin antagonist (alpha-IMGBL) at a dose 3 mM on 5 rat brain cells; type: functional, tissue-based; set-up: scale not given: the % may be the effect or the level left

| SMILES | TD50 [1] [mg/kg] | IC50 [2] [mM] | also measured |
| --- | --- | --- | --- |
| O=C1NCCC12CCCC2 | 307 | 12.1 | – |
| CC1(Cc2ccccc2)CCNC1=O (stereo unspecified) | – | 0.85 | – |
| CC(C)C1(C)CCNC1=O (stereo unspecified) | – | 6.86 | – |
| O=C1CCCS1 [THIOBUTYROLACTONE] | – | 0.33 | – |
| CC1(C)CCNC1=O | > 600 | 32.4 | ED50 (Mus musculus [3]): > 600 mg/kg |
| CCCC(CCC)C(=O)O [VALPROIC ACID] | – | – | ED50 (Mus musculus [4]): 133 mg/kg; PI [5]: 2.12 |
| CCC1(CC)CCNC1=O | 260 | 5.81 | Activity [6]: 137%; PI [7]: 5.65; Activity [8]: 108% |
| O=C1CCCN1 [2-PYRROLIDONE] | > 900 | – | – |
| CCC1(C(C)C)CCNC1=O (stereo unspecified) | 207 | 2.62 | – |
| CCC1(C)CCNC1=O (stereo unspecified) | – | 12.1 | – |
| O=C1NCCC1Cc1ccccc1 (stereo unspecified) | 144 | 2.44 | PI [9]: 3.51 |
| CC(C)(C)C1(C)CCNC1=O (stereo unspecified) | > 300 | 3.26 | – |
| CCC1(Cc2ccccc2)CCNC1=O (stereo unspecified) | – | – | Activity [10]: 98% |
| CCC1CCNC1=O (stereo unspecified) | – | 48.1 | – |
| CC1CCNC1=O (stereo unspecified) | > 900 | – | – |
| CCC1(C)CC(=O)NC1=O (stereo unspecified) [ETHOSUXIMIDE] | – | – | ED50 (Mus musculus [4]): 161 mg/kg; PI [5]: 2.35 |
| CCC1(c2ccccc2)C(=O)NC(=O)NC1=O [PHENOBARBITAL] | – | – | ED50 (Mus musculus [4]): 22 mg/kg; PI [5]: 4 |
